According to PubChem BioAssay AID588743 (Vanderbilt Specialized Chemistry Center, 2011):
The source made the active and inactive calls.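 The calls were made as follows: active = a dose-dependent boost of the low-dose acetylcholine calcium response, with potency and top response fitted; inactive = the rest.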

target: Muscarinic acetylcholine receptor M4 (Homo sapiens) (UniProt P08173); assay: potentiation of ACh response at M4 – CHO hM4/Gqi5 cells, calcium mobilization, SAR follow-up (AID 588743); settings: PAM with EC20 ACh
Sequence (P08173 whole entry, looked up): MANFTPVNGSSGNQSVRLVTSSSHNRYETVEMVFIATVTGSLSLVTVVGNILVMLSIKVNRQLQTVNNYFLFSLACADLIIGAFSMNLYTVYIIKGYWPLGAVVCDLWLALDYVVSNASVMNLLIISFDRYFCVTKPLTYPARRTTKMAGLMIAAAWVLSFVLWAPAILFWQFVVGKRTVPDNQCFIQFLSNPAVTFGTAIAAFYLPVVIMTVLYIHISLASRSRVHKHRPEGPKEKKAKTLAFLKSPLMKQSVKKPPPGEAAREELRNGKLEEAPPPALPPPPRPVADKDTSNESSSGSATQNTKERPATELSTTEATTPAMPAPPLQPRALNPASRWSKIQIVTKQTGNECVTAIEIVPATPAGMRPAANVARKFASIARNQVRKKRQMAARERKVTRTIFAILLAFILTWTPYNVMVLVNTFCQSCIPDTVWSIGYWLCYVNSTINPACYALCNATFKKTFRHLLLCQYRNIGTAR
Method in brief: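 System: CHO cells stably co-expressing human M4 receptor and chimeric Gqi5; probe or stimulus: acetylcholine at EC20, then at EC80 86 s later; times: 144 s compound preincubation, 37 °C; detection: Fluo-4 AM calcium fluorescence; measure: EC50 by four-parameter logistic fit, signal as percent ACh maximum; control set: 1 mM ACh maximum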

Row | Compound | EC50 [nM]
1 | Cc1nc2sc(C(=O)NC3CCOCC3)c(N)c2c(C)c1Cl | 220
2 | Cc1nc2sc(C(=O)NCc3ccncc3)c(N)c2c(C)c1Cl | 37.2
3 | Cc1nc2sc(C(=O)NC3CCOC3)c(N)c2c(C)c1Cl (configuration not stated) | 28.7
4 | Cc1nc2sc(C(=O)NCc3ccccc3Cl)c(N)c2c(C)c1Cl | 154
5 | Cc1nc2sc(C(=O)NC(C)c3ccccn3)c(N)c2c(C)c1Cl (configuration not stated) | 1410
6 | Cc1nc2sc(C(=O)NCc3ccc(C(F)(F)F)cc3)c(N)c2c(C)c1Cl | 1140
7 | Cc1nc2sc(C(=O)NC(C)(C)C)c(N)c2c(C)c1Cl | 372
8 | Cc1nc2sc(C(=O)NCc3nccs3)c(N)c2c(C)c1Cl | 174
9 | Cc1nc2sc(C(=O)NCc3cnccn3)c(N)c2c(C)c1Cl | 250
10 | Cc1nc2sc(C(=O)NCc3ccc4c(c3)OCO4)c(N)c2c(C)c1Cl | 170
11 | Cc1nc2sc(C(=O)NCCc3ccncc3)c(N)c2c(C)c1Cl | 211
12 | Cc1nc2sc(C(=O)NCCc3ccccn3)c(N)c2c(C)c1Cl | 686
13 | Cc1cc(CNC(=O)c2sc3nc(C)c(Cl)c(C)c3c2N)ccn1 | 57
14 | Cc1nc2sc(C(=O)NCc3cccc(F)c3F)c(N)c2c(C)c1Cl | 120
15 | Cc1nc2sc(C(=O)NC(C)C)c(N)c2c(C)c1Cl | 183
16 | Cc1nc2sc(C(=O)NC(C)c3ccncc3)c(N)c2c(C)c1Cl (configuration not stated) | 600

Row | Compound | EC50 [nM]
17 | Cc1nc2sc(C(=O)NC3COC3)c(N)c2c(C)c1Cl | 906
18 | Cc1nc2sc(C(=O)NCc3ccncn3)c(N)c2c(C)c1Cl | 173
19 | Cc1nc2sc(C(=O)NC3CC3)c(N)c2c(C)c1Cl | 20.8
20 | Cc1nc2sc(C(=O)NCc3ccccn3)c(N)c2c(C)c1Cl | 293
21 | Cc1nc2sc(C(=O)NCc3ncccn3)c(N)c2c(C)c1Cl | 1070
22 | COCCCNC(=O)c1sc2nc(C)c(Cl)c(C)c2c1N | 425
23 | Cc1nc2sc(C(=O)NCC3CCCCC3)c(N)c2c(C)c1Cl | 1090
24 | Cc1ccc(CNC(=O)c2sc3nc(C)c(Cl)c(C)c3c2N)cc1 | 132
25 | Cc1nc2sc(C(=O)NC3CCCCC3)c(N)c2c(C)c1Cl | 188
26 | COc1ccc(CNC(=O)c2sc3nc(C)c(Cl)c(C)c3c2N)cc1 | 89.1
27 | Cc1nc2sc(C(=O)NCc3cccnc3)c(N)c2c(C)c1Cl | 328
28 | Cc1nc2sc(C(=O)NC(C)c3cccnc3)c(N)c2c(C)c1Cl (configuration not stated) | 601
29 | Cc1nc2sc(C(=O)NCCC3CCCN3C)c(N)c2c(C)c1Cl (configuration not stated) | 596
30 | Cc1nc2sc(C(=O)NCc3ccnnc3)c(N)c2c(C)c1Cl | 222
31 | Cc1nc2sc(C(=O)NCc3ccccc3)c(N)c2c(C)c1Cl | 133

same assay, conditions: PAM with EC20 ACh, at 30 µM (top of the series)

Row | Compound | percent ACh max response
32 | Cc1nc2sc(C(=O)NCCc3cccnc3)c(N)c2c(C)c1Cl | inactive
33 | Cc1nc2sc(C(=O)Nc3ccccc3N(C)C)c(N)c2c(C)c1Cl | inactive
34 | CCOc1ccc(NC(=O)c2sc3nc(C)c(Cl)c(C)c3c2N)cc1 | inactive
35 | COc1ccc(NC(=O)c2sc3nc(C)c(Cl)c(C)c3c2N)cc1 | 45.2

same assay, conditions: PAM with EC20 ACh, at 36.9 µM (top of the series)

Row | Compound | percent ACh max response
36 | Cc1nc2sc(C(=O)NCc3ccc(F)c(F)c3)c(N)c2c(C)c1Cl | 31.6
37 | Cc1nc2sc(C(=O)NCc3ccc(Cl)cc3)c(N)c2c(C)c1Cl | 32.3
